As a reminder, the IC50 is the point on the concentration scale where inhibition reaches its midpoint. In general, GI50 refers to the concentration giving 50% growth inhibition.

The text below walks through data of ChEMBL document CHEMBL4393712, “Discovery of chalcone-modified estradiol analogs as antitumour agents that Inhibit tumour angiogenesis and epithelial to mesenchymal transition” (Eur J Med Chem, 2019).

One data set has as its system SK-N-SH. Briefly: Antitumour activity against human SK-N-SH cells assessed as cell growth inhibition measured after 72 hrs by SRB assay. It counts as functional, cell-based. In outline: (§1)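 Exponentially growing cells trypsinized, seeded at 5 × 10^4 cells/mL in 96-well plates, cultured overnight, then exposed to compounds for 72 h. Cells fixed with 10% TCA 1 h, stained with SRB 15 min, dye dissolved in Tris-HCl, absorbance read; 50% growth-inhibitory concentration calculated.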

The next data set relates to B16. Put plainly: Antitumour activity against mouse B16 cells assessed as cell growth inhibition measured after 72 hrs by SRB assay. It counts as functional, cell-based. As to conditions: B16, 72 h. A digest of the protocol: as §1
Another data set relates to ECa-109 cell line. Put plainly: Antitumour activity against human EC109 cells assessed as cell growth inhibition measured after 72 hrs by SRB assay. The class given is functional, cell-based. The note with it: ECa-109, 72 h. In outline: as §1
On the technique in general: Sulforhodamine B stains cellular protein and so reports cell mass.

The test system of data set [1] is MGC-803. Briefly: Antitumour activity against human MGC803 cells assessed as cell growth inhibition measured after 72 hrs by SRB assay. The note with it: MGC-803, 72 h. It counts as functional, cell-based. A digest of the protocol:
as §1

In the next data set the test system is A549. Put plainly: Antitumour activity against human A549 cells assessed as cell growth inhibition measured after 72 hrs by SRB assay. It counts as functional, cell-based. The note with it: A549, 72 h. In outline:
as §1

For a further data set, the system named is SMMC-7721. Briefly: Antitumour activity against human SMMC7721 cells assessed as cell growth inhibition measured after 72 hrs by SRB assay. It counts as functional, cell-based. As to conditions: SMMC-7721, 72 h. A digest of the protocol:
as §1

A further data set has as its system Chorioallantoic membrane. Briefly: Antiangiogenic activity in chicken chorioallantoic membrane assessed as reduction in neovascularization at 50 ug/ml measured after 72 hrs by CAM assay. It counts as functional. The note with it: Gallus gallus. A digest of the protocol:
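Fertilized chicken eggs incubated 6 days at 37 °C; shell windowed and CAM treated (compounds and controls at […] as printed; saline vehicle control). Eggs re-incubated humidified; membranes fixed and harvested after 72 h. Angiogenesis scored by counting blood vessels and imaging neovascular zones; ten eggs per group.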

Data set [2] in a line: Toxicity in nude mouse xenografted with human MCF7 cells assessed as liver edema at 45 mg/kg/day, ip administered for 21 days by HE staining analysis. It counts as organism-based. As to conditions: in vivo, 504 h. Background: In xenograft studies the graft and the host belong to different species.
Data set [3] can be described thus: Toxicity in nude mouse xenografted with human MCF7 cells assessed as decrease in body weight at 45 mg/kg/day, ip administered for 21 days. It counts as organism-based. The note with it: in vivo, 504 h. A digest of the protocol:
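Nude mice (male/female, 4–6 weeks) injected subcutaneously in right forelimb with 5 × 10^7 MCF-7 cells in 200 µL saline; at mean tumour 100 mm3 randomized (n = 5/group): saline 0.2 mL/day, 22.5 or 45 mg/kg/day ip for 21 days. Body weight and tumour volume (length × width²/2) every other day; tumours weighed at day 21.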

In another data set the test system is HUVEC. Put plainly: Cytotoxicity against HUVEC assessed as reduction in cell viability measured after 48 to 72 hrs by MTT assay. It counts as cell-based. The note with it: human. A digest of the protocol:
(§2)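 Cells seeded at 3 × 10^3 per well in 96-well plates, incubated overnight, then given fresh medium with a range of drug concentrations for 48 h or 72 h. MTT added (final 500 µg/mL) for 4 h, formazan dissolved in DMSO, absorbance at 570 nm; IC50 derived. Mean ± SD of 3 independent tests.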

The subject of a further data set is GES1. Put plainly: Cytotoxicity against human GES-1 cells assessed as reduction in cell viability measured after 48 to 72 hrs by MTT assay. It counts as cell-based. In outline: as §2
The test system of data set [4] is MGC-803. Briefly: Cytotoxicity against human MGC803 cells assessed as reduction in cell viability measured after 48 to 72 hrs by MTT assay. It counts as cell-based. In outline:
as §2
(Tetrazolium assays rely on reduction of a dye to a coloured formazan, in cell work by metabolically active cells.)

In another data set the test system is PC-3. Briefly: Cytotoxicity against human PC3 cells assessed as reduction in cell viability measured after 48 to 72 hrs by MTT assay. The class given is cell-based. In outline: as §2
Data set [5] can be described thus: Hepatotoxicity in nude mouse xenografted with human MCF7 cells assessed as increase in serum alanine transaminase level at 45 mg/kg/day, ip administered for 21 days by biochemical automatic analyzer. It counts as toxicity, organism-based. As to conditions: in vivo, 504 h.
Data set [6] in a line: Hepatotoxicity in nude mouse xenografted with human MCF7 cells assessed as increase in serum aspartate transaminase level at 45 mg/kg/day, ip administered for 21 days by automatic biochemical analyzer. The class given is toxicity, organism-based. The note with it: in vivo, 504 h.
Data set [7] in a line: Hepatotoxicity in nude mouse xenografted with human MCF7 cells assessed as increase in serum alkaline phosphatase level at 45 mg/kg/day, ip administered for 21 days by biochemical automatic analyzer. It counts as toxicity, organism-based. As to conditions: in vivo, 504 h.
A further data set has as its system MCF7. Briefly: Antiproliferative activity against human MCF7 cells measured after 72 hrs by MTT assay. The class given is functional, cell-based. The note with it: MCF7, 72 h.
For the next data set, the system named is MDA-MB-231. Briefly: Antiproliferative activity against human MDA-MB-231 cells measured after 72 hrs by MTT assay. The class given is functional, cell-based. As to conditions: MDA-MB-231, 72 h.
The subject of another data set is HeLa. Briefly: Antiproliferative activity against human HeLa cells measured after 72 hrs by MTT assay. It counts as functional, cell-based.
Another data set deals with CCRF-CEM. Briefly: Anticancer activity against human CCRF-CEM cells measured after 48 hrs by SRB assay. It counts as functional.
For another data set, the system named is K562. Briefly: Anticancer activity against human K562 cells measured after 48 hrs by SRB assay. It counts as functional. The note with it: K562, 48 h.
The subject of a further data set is RPMI-8226. Briefly: Anticancer activity against human RPMI8226 cells measured after 48 hrs by SRB assay. The class given is functional. As to conditions: RPMI-8226, 48 h.
The next data set deals with SR. Put plainly: Anticancer activity against human SR cells measured after 48 hrs by SRB assay. It counts as functional.
Another data set relates to HCT-116. Briefly: Antiproliferative activity against human HCT116 cells measured after 48 hrs by SRB assay. As to conditions: HCT-116, 48 h. The class given is functional.
Another data set deals with NCI-H460. Briefly: Antiproliferative activity against human NCI-H460 cells measured after 48 hrs by SRB assay. It counts as functional. The note with it: NCI-H460, 48 h.
In another data set the test system is U-251. Briefly: Antiproliferative activity against human U251 cells measured after 48 hrs by SRB assay. The class given is functional. As to conditions: U-251, 48 h.
A further data set has as its system MDA-MB-435. Put plainly: Antiproliferative activity against human MDA-MB-435 cells measured after 48 hrs by SRB assay. The class given is functional. The note with it: MDA-MB-435, 48 h.

Calls of active or inactive are those of the source. The rule behind the calls is not given here.

For `COc1cc2c(cc1O)CC[C@@H]1[C@@H]2CC[C@]2(C)[C@@H](O)CC[C@@H]12` [2-METHOXYESTRADIOL], the IC50 in the data set with SK-N-SH was 1600 nM; in the data set on B16 it was 3400 nM; in the data set with ECa-109 cell line, 4100 nM; in the data set with MGC-803 [1] it was 4000 nM; with A549 it was 1100 nM; in the data set on SMMC-7721, 8400 nM. The inhibition entry in the data set on Chorioallantoic membrane was “Active”. For the same compound, the Activity entry (in data set [2]; in [3]; with HUVEC; with GES1; in the data set with MGC-803 [4]; with PC-3) was “Toxic” in each case. The Activity entry in [5], in [6] and in [7] was “Toxic” each time.

As for `C[C@]12CC[C@H]3[C@@H](CCC4=CC(=O)CC[C@@]43C)[C@@H]1CC[C@@H]2C(=O)/C=C/c1ccc(F)cc1`, the concentration for half-maximal inhibition (IC50) with MCF7 and with MDA-MB-231 was 2000 nM in each case.

`C[C@]12CC[C@@H]3c4ccc(O)cc4CC[C@H]3[C@@H]1C/C(=N\O)C2=O` yielded an IC50 in the data set on HeLa of 4410 nM.

In the case of `CN1CCN(C(=O)COc2ccc(/C=C3\C[C@H]4[C@@H]5CC=C6CC(Cl)CC[C@]6(C)[C@H]5CC[C@]4(C)C3=O)cc2)CC1` (some centres not stated), the 50% growth inhibitory concentration (GI50) with CCRF-CEM came to 3940 nM; with K562 it was 2610 nM; in the data set with RPMI-8226, 6900 nM; in the data set with SR, 1790 nM.

On to `C=C1CC[C@H]2[C@@H]3CCc4cc(O)c(/C=C/C(=O)c5cc(OC)c(OC)c(OC)c5)cc4[C@H]3CC[C@]12C`, for which the GI50 with HCT-116 stood at 1600 nM; with NCI-H460, 2600 nM; in the data set with U-251, 1400 nM; in the data set on MDA-MB-435, 1600 nM.
